Data set [1] in a line: Clearance in rat hepatocytes assessed per million cells. The conditions noted are these: read-out: CLH. The format is ADME, cell-based, Hepatocyte.
Data set [2] can be described thus: Clearance in human hepatocytes assessed per million cells. The conditions noted are these: read-out: CLH. Type of data set: ADME, cell-based, Hepatocyte.
Data set [3] can be described thus: Ratio of drug level in brain to plasma of rat after 6 hrs. Type of data set: ADME. The conditions noted are these: read-out: BPR. Summed up: (§1)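 Animals were sacrificed at 6 h for ex vivo measurement of plasma concentration (nM) and brain level (ng/g), from which the brain to plasma ratio was derived.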
The nature of data set [4]: Clearance in dog hepatocytes assessed per million cells. The conditions noted are these: read-out: CLH. The format is ADME, cell-based, Canis lupus familiaris, Hepatocyte.
Data set [5] is described as follows: Drug uptake in rat brain after 6 hrs. The format is ADME, tissue-based. To be noted: read-out: Drug uptake. Summed up: as §1
The nature of data set [6]: Clearance in monkey hepatocytes assessed per million cells. The format is ADME, cell-based, Macaca mulatta, Hepatocyte. To be noted: rhesus monkey, read-out: CLH.
Data set [7] can be described thus: Plasma concentration in rat after 6 hrs. Type of data set: ADME. Summed up:
as §1

The nature of data set [8]: AUC (0 to 6 hrs) in monkey at 3 mg/kg, po. Type of data set: ADME, organism-based, Macaca mulatta. Also noted: time < 6 hr, dose 3 mg/kg, route oral. The conditions noted are these: rhesus monkey, plasma.
Data set [9] in a line: Half life in monkey at 3 mg/kg, po. The conditions noted are these: rhesus monkey, in vivo. Type of data set: ADME, organism-based, Macaca mulatta. Set-up: dose 3 mg/kg, route oral.
A short description of data set [10]: AUC (0 to 6 hrs) in rat at 10 mg/kg, po. Set-up: time < 6 hr, dose 10 mg/kg, route oral. The conditions noted are these: plasma. Type of data set: ADME, organism-based.

A word on the AUC(0-t): it is the area under the concentration-time curve up to a stated or last time point. In general, half-life refers to the time in which the quantity being followed falls by half. In the case of `Cc1ncc(C(O)c2c3cc(Cl)cc(C)c3nc3[nH]nc(C)c23)cn1` (racemic), the hepatocyte CLint is 11 µL/min/1e6 cells in data set [1], 2 µL/min/1e6 cells in data set [2], 7 µL/min/1e6 cells in [4] and 8 µL/min/1e6 cells in data set [6]. The Kp at 6 h in data set [3] is under 0.18. Moreover, the results for the concentration at 6 h in data set [5] and in data set [7] were under 14 ng/g and 220 nM, respectively. The values for the AUC(0-t) at 6 h in [8] and in data set [10] were 11.5 µM·h and 4.29 µM·h, respectively. The half-life in [9] was 7.1 h.

Take `COc1cc(C)c2nc3[nH]nc(C)c3c(C(O)c3ccc(F)cc3)c2c1` (racemic): in data set [6], the hepatocyte CLint was determined as 63 µL/min/1e6 cells.

In the case of `Cc1cc(Cl)cc2c(C(O)c3ccnc(F)c3)c3c(C)n[nH]c3nc12` (racemic), in data set [6], the hepatocyte CLint was 37 µL/min/1e6 cells.

On to `COc1cc(C)c2nc3[nH]nc(C)c3c(C(O)c3cccnc3)c2c1` (racemic), for which the hepatocyte CLint in data set [6] turned out to be 67 µL/min/1e6 cells.

Consider `COc1ccc(C(O)c2c3cc(OC)cc(C)c3nc3[nH]nc(C)c23)cc1` (racemic), for which, in [6], the hepatocyte CLint was found to be 60 µL/min/1e6 cells.

As for `COc1cc(C)c2nc3[nH]nc(C)c3c(C(=O)c3ccncc3)c2c1`, the hepatocyte CLint in data set [6] was 66 µL/min/1e6 cells.

`COc1cc(C)c2nc3[nH]nc(C)c3c(C(O)c3ccncc3)c2c1` (single isomer, unassigned; (+)): the hepatocyte CLint in data set [6] is 66 µL/min/1e6 cells.

Consider `COc1cc(C)c2nc3[nH]nc(C)c3c(C(F)c3ccncc3)c2c1` (single isomer, unassigned; (-)), for which the hepatocyte CLint in data set [6] worked out at 62 µL/min/1e6 cells.

For `Cc1cc(Cl)cc2c(C(O)c3cccnc3)c3c(C)n[nH]c3nc12` (racemic), the values for the hepatocyte CLint in data set [1], in [2] and in data set [6] were 26 µL/min/1e6 cells, 5 µL/min/1e6 cells and 46 µL/min/1e6 cells, respectively. Also, the Kp at 6 h in data set [3] was found to be 1.5. In addition, the concentration at 6 h in data set [5] was found to be 115 ng/g; in data set [7], 810 nM. This molecule also had an AUC(0-t) at 6 h in data set [10] of 11 µM·h.

On to `COc1cc(C)c2nc3[nH]nc(C)c3c(C(C#N)c3ccccc3)c2c1` (racemic), for which the hepatocyte CLint in data set [6] came out at 64 µL/min/1e6 cells.

`COc1cc(C)c2nc3[nH]nc(C)c3c(C(O)c3ccnc(F)c3)c2c1` (racemic): the hepatocyte CLint in data set [6] came out at 66 µL/min/1e6 cells.

Consider `Cc1cc(Cl)cc2c(C(O)c3ccncc3)c3c(C)n[nH]c3nc12` (racemic), for which, in data set [6], the hepatocyte CLint was determined as 25 µL/min/1e6 cells.

For the molecule `COc1cc(C)c2nc3[nH]nc(C)c3c(C(O)c3cncn3C)c2c1` (racemic), in data set [6], the hepatocyte CLint was found to be 22 µL/min/1e6 cells.

On to `COc1cc(C)c2nc3[nH]nc(C)c3c(C(O)c3ncco3)c2c1` (racemic), for which, in data set [6], the hepatocyte CLint was found to be 63 µL/min/1e6 cells.

With `COc1cc(C)c2nc3[nH]nc(C)c3c(C(C)(O)c3ccncc3)c2c1` (racemic), in data set [6], the hepatocyte CLint came to 66 µL/min/1e6 cells.

As for `COc1cc(C)c2nc3[nH]nc(C)c3c(CN3CCCOCC3)c2c1`, the figures for the hepatocyte CLint in data set [1] and in [2] were under 1 µL/min/1e6 cells and 8 µL/min/1e6 cells, respectively. In addition, the AUC(0-t) at 6 h in [10] was 3.76 µM·h.

(Values after ChEMBL document CHEMBL1949546, “Pyrazoloquinolines as PDE10A inhibitors: discovery of a tool compound” (Bioorg Med Chem Lett, 2012).)
